Converted amounts (≈) assume the structure as drawn.
Columns and labels:
[1] = Octanol-water partition coefficient, log P of the compound at pH 7.4 at room temperature by UV spectrophotometric analysis; format: physicochemical
In short: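 Shake-flask method at room temperature: 1-octanol and phosphate buffer (pH 7.4) were pre-saturated by shaking for 24 h. Compound at 10^-4 M in equal volumes of both phases was shaken vigorously for 1 h, left to stand 15 min, then centrifuged 10 min at 10,000 rpm. UV absorbance of each phase was read at 280 nm against blanks, and P was taken as the octanol/water absorbance ratio.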

[2] = Cytotoxicity against human U937 cells assessed as cell viability at 20 ug/ml after 72 hrs by MTT assay; format: cell-based, U-937; conditions: read-out: Activity
In short: (§1)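 U937 human monocytic cells plated at 1 × 10^5 cells/mL and allowed to adhere for 1 h at 37 °C in 5% CO2. Non-adherent cells were washed off with RPMI 1640. Adherent cells were exposed to compound in triplicate, with medium alone as the live control and 3% Tween 20 as the dead control. MTT (5 mg/mL in PBS) was then added for 3 h at 37 °C. Formazan was dissolved in 0.4 M HCl/isopropanol and absorbance read at 600 nm. Results are expressed as % cell viability.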

[3] = Stability of the compound in 10% aqueous ammonia buffer at pH 8 assessed as hydrolysis to 2-bromo-6-(1H-imidazol-1-yl)-7H-indeno[2,1-c]quinolin-7-one oxime at 1 mg at 37 degC by LC-MS analysis; format: physicochemical; design: scale not given: the % may be the effect or the level left
In short: (§2)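 Chemical hydrolysis: 1 mg prodrug dissolved in 1 mL of 10% aqueous ammonia in methanol (pH 8) and held in a thermostatted water bath at 37 °C, up to 24 h. Conversion to the parent oxime was followed by TLC and LC-MS. t1/2 is the time to 50% hydrolysis.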

[4] = Cytotoxicity against human U937 cells assessed as cell viability at 10 ug/ml after 72 hrs by MTT assay; format: cell-based, U-937; conditions: read-out: Activity; in short: as §1
[5] = tested on: Mycobacterium tuberculosis; assay: Antimicrobial activity against Mycobacterium tuberculosis H37Rv ATCC 27294 after 16 to 24 hrs by microplate alamar blue assay; format: functional
In short: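 M. tuberculosis H37Rv inoculum 2×10^5 cfu/mL (100 µL) added to twofold dilutions in Middlebrook 7H12 medium; final test range 128 µM to 0.5 µM from 12.8 mM DMSO stocks. Incubated 37 °C; day 7 Tween 80 plus Alamar Blue added, further 16-24 h at 37 °C. Fluorescence ex 530/em 590 nm; MIC = lowest concentration giving >90% fluorescence reduction versus replicate bacteria-only controls. Rifampin, isoniazid controls.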

[6] = Half life in 10% aqueous ammonia buffer at pH 8 assessed as hydrolysis to 2-bromo-6-(1H-imidazol-1-yl)-7H-indeno[2,1-c]quinolin-7-one oxime at 37 degC by LC-MS analysis; format: physicochemical; in short: as §2
[7] = Selectivity index, ratio CC50 for human U937 cells to MIC for Mycobacterium tuberculosis H37Rv ATCC 27294; format: functional, U-937
[8] = Half life in human blood serum by LC-MS analysis; format: ADME, cell-free, Plasma
In short: (§3)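 Enzymatic hydrolysis: 1 mg prodrug dissolved in 1 mL ethanol, then 200 µL preheated human blood serum diluted to 80% with 0.16 M phosphate buffer (pH 7.4) was added. Samples were kept at 37 °C (24 h) and centrifuged 10 min at 10,000 rpm. Remaining prodrug in the supernatant was monitored by TLC and LC-MS. t1/2 is the time to 50% hydrolysis.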

[9] = Cytotoxicity against human U937 cells assessed as cell viability at 5 ug/ml after 72 hrs by MTT assay; format: cell-based, U-937; conditions: read-out: Activity; in short: as §1
[10] = Cytotoxicity against human U937 cells assessed as cell viability at 1.25 ug/ml after 72 hrs by MTT assay; format: cell-based, U-937; conditions: read-out: Activity; in short: as §1
Serum = assay: Stability of the compound in 80% human blood serum assessed as hydrolysis to 2-bromo-6-(1H-imidazol-1-yl)-7H-indeno[2,1-c]quinolin-7-one oxime at 1 mg after 24 hrs at 37 degC by LC-MS analysis; format: ADME, cell-free; design: scale not given: the % may be the effect or the level left; in short: as §3

CC(C)(C)OC(=O)N1CCC[C@H]1C(=O)O/N=C1\c2ccccc2-c2c1c(-n1ccnc1)nc1ccc(Br)cc21
logD [1]: 1.3
viability at 72 h, 20 ug/ml [2]: 78%
Activity [3]: 90%
viability at 72 h, 10 ug/ml [4]: 74%
MIC [5]: 0.39 µg/mL (≈ 0.663 µM)
half-life [6]: 12 h
Selectivity Index [7]: >102
half-life [8]: 24 h
viability at 72 h, 5 ug/ml [9]: 86%
viability at 72 h, 1.25 ug/ml [10]: 87%
Activity (Serum): 95%

— ChEMBL document CHEMBL1799922, “Synthesis and antimycobacterial activity of prodrugs of indeno[2,1-c]quinoline derivatives” (Eur J Med Chem, 2011)
